Hits are enriched below; roughly 3.1% of the tested compounds scored in any of these assays.
pPAFAH inh = pPAFAH (human) enzyme inhibition. Q13093. recombinant pPAFAH, FP-rhodamine probe fluorescence polarization. inhibition, % at 3.39 µM. 1.5% of 330,000 active;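 active = inhibition above the mean inhibition across the screen plus 3 SD, cut at about 25% in these data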;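 note: inhibitors block binding of the rhodamine activity-based probe so polarization drops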
PAFAH1B3 inh = inhibitors of human PAFAH1B3; AID 492972; inhibition, % at 3.39 µM; 0.28% of 340,000 active; recombinant PAFAH1B3, FP-rhodamine probe, fluorescence polarization; Q15102;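 active = inhibition above the screen-wide average of all tested compounds plus 3 SD, cut at about 25% in these data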
Apaf1 inhib = human Apaf-1 inhibition; O14727; reconstituted apoptosome caspase-3 activity, DEVD-Rh110 fluorescence; inhibition, % at 20 µM; 0.71% of 330,000 active; AID 489030; active = inhibition of at least 40% at 20 µM
Target sequence (O14727 whole entry, looked up): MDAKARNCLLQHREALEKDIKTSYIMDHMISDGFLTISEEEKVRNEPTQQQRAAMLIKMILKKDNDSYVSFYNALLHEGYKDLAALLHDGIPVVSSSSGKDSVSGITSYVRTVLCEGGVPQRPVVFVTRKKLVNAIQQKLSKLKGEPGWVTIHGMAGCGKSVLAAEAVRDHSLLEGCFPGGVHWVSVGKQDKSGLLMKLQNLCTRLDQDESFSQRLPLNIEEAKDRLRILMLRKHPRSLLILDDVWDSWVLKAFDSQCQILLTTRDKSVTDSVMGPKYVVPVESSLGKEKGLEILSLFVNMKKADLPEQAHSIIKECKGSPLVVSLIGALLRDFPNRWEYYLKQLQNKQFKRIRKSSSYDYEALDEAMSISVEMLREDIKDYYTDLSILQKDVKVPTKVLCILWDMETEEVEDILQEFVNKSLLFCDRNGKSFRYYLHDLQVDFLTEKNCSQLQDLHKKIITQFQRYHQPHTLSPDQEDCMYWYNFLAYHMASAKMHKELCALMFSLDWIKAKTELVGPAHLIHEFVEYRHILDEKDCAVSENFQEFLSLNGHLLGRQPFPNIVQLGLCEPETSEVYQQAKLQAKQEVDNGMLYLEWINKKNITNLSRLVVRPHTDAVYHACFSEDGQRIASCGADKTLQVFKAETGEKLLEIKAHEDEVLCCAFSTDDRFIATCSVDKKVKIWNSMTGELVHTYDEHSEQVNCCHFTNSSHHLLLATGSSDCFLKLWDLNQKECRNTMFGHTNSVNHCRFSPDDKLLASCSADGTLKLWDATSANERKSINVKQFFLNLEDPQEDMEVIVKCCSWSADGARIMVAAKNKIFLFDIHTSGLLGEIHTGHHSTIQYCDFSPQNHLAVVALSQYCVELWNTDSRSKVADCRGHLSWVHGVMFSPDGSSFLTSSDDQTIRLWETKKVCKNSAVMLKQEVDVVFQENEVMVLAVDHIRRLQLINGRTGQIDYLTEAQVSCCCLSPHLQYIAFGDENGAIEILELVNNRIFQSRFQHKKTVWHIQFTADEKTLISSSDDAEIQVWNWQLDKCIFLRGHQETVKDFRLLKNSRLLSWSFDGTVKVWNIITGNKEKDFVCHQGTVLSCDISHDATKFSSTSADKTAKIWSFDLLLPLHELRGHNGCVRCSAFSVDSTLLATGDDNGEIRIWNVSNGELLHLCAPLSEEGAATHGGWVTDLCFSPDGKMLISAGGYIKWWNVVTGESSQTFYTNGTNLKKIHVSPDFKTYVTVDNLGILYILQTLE
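Material: reconstituted apoptosome with Apaf-1, cytochrome c, caspase-9, procaspase-3, dATP. Technique: Rh110 fluorescence intensity. Buffer or medium: pH 7.5 Hepes buffer with CHAPS, BSA, DTT. Times: 30 min plus 50 min, RT.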
PAFAH1B2 FP inh = blocks human PAF acetylhydrolase 1b catalytic subunit 2 | P68402 | recombinant PAFAH1B2, FP-rhodamine activity probe, fluorescence polarization | inhibition, % at 3.39 µM | 1.2% of 340,000 active | AID 492953;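 active = inhibition above the mean of all tested compounds plus 3 SD, cut at about 24% in these data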
PAFAH2 FP inh = inhibitors of human PAFAH2; Q99487; recombinant PAFAH2, FP-rhodamine activity probe, fluorescence polarization; inhibition, % at 3.39 µM; 0.99% of 340,000 active;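 active = inhibition above the mean over all tested compounds plus 3 SD, cut at about 30% in these data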;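 note: inhibitors block probe labeling of enzyme so polarization drops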
A number is an active result.

For COC(=O)CCC(=O)OC1(C)C(=O)C2=CN(Cc3ccc(OC)cc3)C(c3ccc(OC)cc3)=CC2=C(Br)C1=O (configuration not stated) the results were pPAFAH inh inactive, PAFAH1B3 inh inactive, Apaf1 inhib inactive, PAFAH1B2 FP inh inactive and PAFAH2 FP inh inactive.
CCN(CC)c1ccc(NC(=O)CSc2nc3nc(C)cc(C)c3c(=O)[nH]2)cc1 was read as pPAFAH inh inactive, PAFAH1B3 inh inactive, Apaf1 inhib inactive, PAFAH1B2 FP inh inactive and PAFAH2 FP inh inactive.
`N#Cc1c(SCC(=O)Nc2ccc(C(F)(F)F)cc2)sc2c(O)cc(=O)[nH]c12` gave pPAFAH inh 25, PAFAH1B3 inh inactive, Apaf1 inhib inactive, PAFAH1B2 FP inh inactive and PAFAH2 FP inh inactive.
`O=C(Nc1cc([N+](=O)[O-])ccc1O)c1ccc2c(c1)C(=O)N(Cc1ccco1)C2=O` gave pPAFAH inh 30, PAFAH1B3 inh inactive, Apaf1 inhib inactive, PAFAH1B2 FP inh inactive and PAFAH2 FP inh inactive.
Screening Cc1ccc(NC(=O)COC(=O)c2nn(C)cc2Cl)cc1 returned pPAFAH inh inactive, PAFAH1B3 inh inactive, Apaf1 inhib inactive, PAFAH1B2 FP inh inactive and PAFAH2 FP inh inactive.
Screening CCc1ccc(NC(=O)C2CCCN(S(=O)(=O)c3cccs3)C2)cc1 (configuration not stated) returned pPAFAH inh inactive, PAFAH1B3 inh inactive, Apaf1 inhib inactive, PAFAH1B2 FP inh inactive and PAFAH2 FP inh inactive.
CCOC(=O)c1cccc(N2CC3CNC(=O)C2(C(=O)OC)N3C)c1 (configuration not stated) was read as pPAFAH inh inactive, PAFAH1B3 inh inactive, Apaf1 inhib inactive, PAFAH1B2 FP inh inactive and PAFAH2 FP inh inactive.
Screening NCCC(=O)N1c2ccccc2Sc2ccccc21 returned pPAFAH inh inactive, PAFAH1B3 inh inactive, Apaf1 inhib inactive, PAFAH1B2 FP inh inactive and PAFAH2 FP inh inactive.
Screening O=C(OCc1cc(Cl)ccc1OC(F)F)c1cncc(Br)c1 returned pPAFAH inh inactive, PAFAH1B3 inh inactive, Apaf1 inhib inactive, PAFAH1B2 FP inh inactive and PAFAH2 FP inh inactive.
For COc1cc(CC(=O)OCC(=O)c2ccc(F)cc2)cc(OC)c1OC the results were pPAFAH inh inactive, PAFAH1B3 inh inactive, Apaf1 inhib inactive, PAFAH1B2 FP inh inactive and PAFAH2 FP inh inactive.
Cn1c2ccccc2c2cc(/C=N/NC(=O)c3ccc(O)cc3O)ccc21 was read as pPAFAH inh 31, PAFAH1B3 inh 33, Apaf1 inhib inactive, PAFAH1B2 FP inh inactive and PAFAH2 FP inh inactive.
`COC(=O)Cc1c(O)ccn(Cc2ccc(Cl)c(Cl)c2)c1=O` gave pPAFAH inh inactive, PAFAH1B3 inh inactive, Apaf1 inhib inactive, PAFAH1B2 FP inh 28 and PAFAH2 FP inh inactive.
O=Nc1c(O)[nH]c2ccc(Cl)c(Cl)c12 was read as PAFAH1B3 inh 43, PAFAH1B2 FP inh 28 and PAFAH2 FP inh 31.
For O=C1OC[C@@H]2CCCN2C(=O)[C@@H](CC(=O)N(CCO)Cc2ccccc2)C/C=C\C[C@H]1Cc1ccc(F)cc1 the results were pPAFAH inh inactive, PAFAH1B3 inh inactive, Apaf1 inhib inactive, PAFAH1B2 FP inh 34 and PAFAH2 FP inh inactive.
`COc1cc(C2Nc3cccc4cccc(c34)N2)ccc1OC(C)=O` gave pPAFAH inh inactive, PAFAH1B3 inh 38, Apaf1 inhib inactive, PAFAH1B2 FP inh inactive and PAFAH2 FP inh inactive.
For O=C(O)c1ccc(N2N=C(c3ccccc3)CC2c2ccccc2)cc1 (configuration not stated) the results were pPAFAH inh 32, PAFAH1B3 inh inactive, Apaf1 inhib inactive, PAFAH1B2 FP inh inactive and PAFAH2 FP inh inactive.
CCC(CNc1cc(OC)cc2cccnc12)NC1CCCCC1 (configuration not stated) was read as pPAFAH inh 25, PAFAH1B3 inh inactive, PAFAH1B2 FP inh inactive and PAFAH2 FP inh inactive.
Screening Cc1ccc(C(C)C)c(OCc2nn(CC(=O)c3ccc(OC(F)F)cc3)c3[n+]2CCCCC3)c1 returned pPAFAH inh inactive, PAFAH1B3 inh inactive, Apaf1 inhib inactive, PAFAH1B2 FP inh inactive and PAFAH2 FP inh inactive.
Screening CC(=O)OCC1=C(C(=O)O)N2C(=O)C(NC(=O)COc3ccc(F)cc3)C2SC1 (configuration not stated) returned PAFAH1B3 inh inactive, Apaf1 inhib inactive, PAFAH1B2 FP inh inactive and PAFAH2 FP inh inactive.
Screening COc1ccc2ccc3c(c2c1)N=C[C@]1(O3)N(C)c2ccccc2C1(C)C returned pPAFAH inh 33, PAFAH1B3 inh inactive, Apaf1 inhib inactive, PAFAH1B2 FP inh inactive and PAFAH2 FP inh inactive.
Screening Cc1nc(NC(=O)c2ccccc2)sc1-c1csc(Nc2cccc(F)c2)n1 returned pPAFAH inh inactive and Apaf1 inhib inactive.
COC(CN(C)C(=O)C1CCC(CNS(=O)(=O)c2ccccc2)CC1)OC (configuration not stated) was read as pPAFAH inh inactive, PAFAH1B3 inh inactive, Apaf1 inhib inactive, PAFAH1B2 FP inh inactive and PAFAH2 FP inh inactive.
Screening O=C(O)C1=CC(=C(c2ccc(O)c(C(=O)O)c2)c2ccc(O)c(C(=O)O)c2)C=CC1=O returned pPAFAH inh 66.
`COc1ccc(Cl)cc1NC(=O)C(C)OC(=O)Cn1cc(C(F)(F)F)ccc1=O` (configuration not stated) gave pPAFAH inh inactive, PAFAH1B3 inh inactive, Apaf1 inhib inactive, PAFAH1B2 FP inh inactive and PAFAH2 FP inh inactive.
Screening FC(F)(F)c1ccc2c(c1)NCC1CCCN21 (configuration not stated) returned pPAFAH inh 27, PAFAH1B3 inh inactive, Apaf1 inhib inactive, PAFAH1B2 FP inh inactive and PAFAH2 FP inh 86.
For COC(=O)c1ccc(CNC(=O)C(C)N=C2NS(=O)(=O)c3ccccc32)cc1 (configuration not stated) the results were PAFAH1B3 inh inactive, Apaf1 inhib inactive, PAFAH1B2 FP inh inactive and PAFAH2 FP inh inactive.
Screening COC(=O)[C@@H](NC(=O)c1cc(COc2cncc(Cl)c2)on1)c1ccccc1 returned pPAFAH inh inactive, PAFAH1B3 inh inactive, Apaf1 inhib inactive, PAFAH1B2 FP inh inactive and PAFAH2 FP inh inactive.
`Cc1c(C(=O)N2CCCCC2)c(S(=O)(=O)N2CCN(c3ccc(F)cc3)CC2)c(C)n1C` gave pPAFAH inh inactive, PAFAH1B3 inh inactive, Apaf1 inhib inactive, PAFAH1B2 FP inh inactive and PAFAH2 FP inh inactive.
Screening O=C(N/N=C/c1c[nH]c2ccccc12)c1sc2ccccc2c1Cl returned pPAFAH inh 25, PAFAH1B3 inh inactive, Apaf1 inhib inactive, PAFAH1B2 FP inh inactive and PAFAH2 FP inh inactive.
Screening COc1ccc([C@@H]2CC=C(C(=O)O)[C@H](c3ccccc3)N2S(=O)(=O)c2ccc(C)cc2)cc1OC returned pPAFAH inh inactive, PAFAH1B3 inh inactive, Apaf1 inhib inactive, PAFAH1B2 FP inh inactive and PAFAH2 FP inh inactive.
For CCOC(=O)/C=C/C(=O)OCC(=O)Nc1ccc(Cl)cn1 the results were pPAFAH inh inactive, PAFAH1B3 inh inactive, Apaf1 inhib inactive, PAFAH1B2 FP inh inactive and PAFAH2 FP inh inactive.
`CN(c1ccccc1)S(=O)(=O)c1cccc(NS(=O)(=O)c2cccc(C(=O)O)c2)c1` gave pPAFAH inh inactive, PAFAH1B3 inh inactive, Apaf1 inhib inactive, PAFAH1B2 FP inh inactive and PAFAH2 FP inh inactive.
`Cc1ccccc1NC(=O)COC(=O)Cc1ccsc1` gave pPAFAH inh 27, PAFAH1B3 inh inactive, Apaf1 inhib inactive, PAFAH1B2 FP inh inactive and PAFAH2 FP inh inactive.
CC(NC(=O)COC(=O)C1CC2CCCC(C1)C2=O)c1ccccc1 (configuration not stated) was read as pPAFAH inh inactive, PAFAH1B3 inh inactive, Apaf1 inhib inactive, PAFAH1B2 FP inh inactive and PAFAH2 FP inh inactive.
